Laboratory results reported in ChEMBL document CHEMBL1140728, “Synthesis and biological activity of human neuropeptide S analogues modified in position 2” (J Med Chem, 2008).
Non-standard residues stand in square brackets, D forms with d. Residues, ends and D or L forms follow the SMILES beside them. Phe(4-NO2) = N[C@@H](Cc1ccc([N+](=O)[O-])cc1)C(=O)O; Bip = N[C@@H](Cc1ccc(-c2ccccc2)cc1)C(=O)O; Phe(4-Cl) = N[C@@H](Cc1ccc(Cl)cc1)C(=O)O; Dip = N[C@H](C(=O)O)C(c1ccccc1)c1ccccc1; 1Nal = N[C@@H](Cc1cccc2ccccc12)C(=O)O; Atc(2S) = N[C@@]1(C(=O)O)CCc2ccccc2C1; β3hF = N[C@H](CC(=O)O)Cc1ccccc1; Phg = N[C@H](C(=O)O)c1ccccc1

Experiments:
Type in all cases: functional, cell-based
[1] = molecular target: T1, Neuropeptide S receptor (Mus musculus) (UniProt Q8BZP8); assay: Agonist activity at mouse recombinant NPS receptor expressed in HEK293 cells assessed as intracellular calcium mobilization at 10 umol
T1 sequence (whole entry): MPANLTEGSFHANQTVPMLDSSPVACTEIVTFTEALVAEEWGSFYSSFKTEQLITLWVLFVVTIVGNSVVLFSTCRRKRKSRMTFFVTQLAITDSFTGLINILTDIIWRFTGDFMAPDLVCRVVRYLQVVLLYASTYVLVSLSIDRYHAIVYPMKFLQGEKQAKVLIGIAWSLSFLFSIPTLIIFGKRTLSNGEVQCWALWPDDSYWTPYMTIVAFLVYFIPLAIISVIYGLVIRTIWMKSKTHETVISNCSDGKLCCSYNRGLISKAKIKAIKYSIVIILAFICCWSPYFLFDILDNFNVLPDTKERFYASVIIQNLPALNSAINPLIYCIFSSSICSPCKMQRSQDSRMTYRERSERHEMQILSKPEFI

Neuropeptide S receptor = molecular target: T2, Neuropeptide S receptor (Mus musculus, UniProt Q8BZP8); assay: Agonist activity at mouse recombinant NPS receptor expressed in HEK293 cells assessed as intracellular calcium mobilization
T2 sequence (Q8BZP8 whole entry): T1 sequence (whole entry)
Outline: (§1)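 HEK293 cells stably expressing mouse NPSR, kept in DMEM with 10% FBS, 2 mM L-glutamine and hygromycin (100 mg/L), were seeded at 50 000 cells/well. Next day they were loaded with Fluo-4 AM (3 µmol), probenecid (2.5 mmol) and 0.01% pluronic acid for 30 min at 37 °C. Agonist dilutions in HBSS/HEPES with 0.02% BSA were added, and FlexStation II fluorescence was read at 22 °C.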

[2] = molecular target: T1, Neuropeptide S receptor (Mus musculus); assay: Agonist activity at mouse recombinant NPS receptor expressed in HEK293 cells assessed as intracellular calcium mobilization relative to baseline; outline: as §1

| Compound | Activity [1] | EC50 (Neuropeptide S receptor) | Emax [2] |
| --- | --- | --- | --- |
| H-SNRNGVGTGMKKTSFQRAKS-OH | 49% | – | – |
| CSCC[C@H](NC(=O)CNC(=O)[C@@H](NC(=O)CNC(=O)[C@@H](NC(=O)CNC(=O)[C@H](CC(N)=O)NC(=O)[C@H](CCCNC(=N)N)NC(=O)[C@@H](NC(=O)[C@@H](N)CO)c1ccccc1)C(C)C)[C@@H](C)O)C(=O)N[C@@H](CCCCN)C(=O)N[C@@H](CCCCN)C(=O)N[C@H](C(=O)N[C@@H](CO)C(=O)N[C@@H](Cc1ccccc1)C(=O)N[C@@H](CCC(N)=O)C(=O)N[C@@H](CCCNC(=N)N)C(=O)N[C@@H](C)C(=O)N[C@@H](CCCCN)C(=O)N[C@@H](CO)C(=O)O)[C@@H](C)O (H-S[Phg]RNGVGTGMKKTSFQRAKS-OH) | 141% | – | – |
| H-SKRNGVGTGMKKTSFQRAKS-OH | 103% | – | – |
| CSCC[C@H](NC(=O)CNC(=O)[C@@H](NC(=O)CNC(=O)[C@@H](NC(=O)CNC(=O)[C@H](CC(N)=O)NC(=O)[C@H](CCCNC(=N)N)NC(=O)[C@@H](NC(=O)[C@@H](N)CO)C(c1ccccc1)c1ccccc1)C(C)C)[C@@H](C)O)C(=O)N[C@@H](CCCCN)C(=O)N[C@@H](CCCCN)C(=O)N[C@H](C(=O)N[C@@H](CO)C(=O)N[C@@H](Cc1ccccc1)C(=O)N[C@@H](CCC(N)=O)C(=O)N[C@@H](CCCNC(=N)N)C(=O)N[C@@H](C)C(=O)N[C@@H](CCCCN)C(=O)N[C@@H](CO)C(=O)O)[C@@H](C)O (H-S[Dip]RNGVGTGMKKTSFQRAKS-OH) | 130% | – | – |
| H-STRNGVGTGMKKTSFQRAKS-OH | 114% | – | – |
| CSCC[C@H](NC(=O)CNC(=O)[C@@H](NC(=O)CNC(=O)[C@@H](NC(=O)CNC(=O)[C@H](CC(N)=O)NC(=O)[C@H](CCCNC(=N)N)NC(=O)[C@H](Cc1cccc2ccccc12)NC(=O)[C@@H](N)CO)C(C)C)[C@@H](C)O)C(=O)N[C@@H](CCCCN)C(=O)N[C@@H](CCCCN)C(=O)N[C@H](C(=O)N[C@@H](CO)C(=O)N[C@@H](Cc1ccccc1)C(=O)N[C@@H](CCC(N)=O)C(=O)N[C@@H](CCCNC(=N)N)C(=O)N[C@@H](C)C(=O)N[C@@H](CCCCN)C(=O)N[C@@H](CO)C(=O)O)[C@@H](C)O (H-S[1Nal]RNGVGTGMKKTSFQRAKS-OH) | – | 1.95 nM | 232% |
| CSCC[C@H](NC(=O)CNC(=O)[C@@H](NC(=O)CNC(=O)[C@@H](NC(=O)CNC(=O)[C@H](CC(N)=O)NC(=O)[C@H](CCCNC(=N)N)NC(=O)[C@]1(NC(=O)[C@@H](N)CO)CCc2ccccc2C1)C(C)C)[C@@H](C)O)C(=O)N[C@@H](CCCCN)C(=O)N[C@@H](CCCCN)C(=O)N[C@H](C(=O)N[C@@H](CO)C(=O)N[C@@H](Cc1ccccc1)C(=O)N[C@@H](CCC(N)=O)C(=O)N[C@@H](CCCNC(=N)N)C(=O)N[C@@H](C)C(=O)N[C@@H](CCCCN)C(=O)N[C@@H](CO)C(=O)O)[C@@H](C)O (H-S[Atc(2S)]RNGVGTGMKKTSFQRAKS-OH) | – | 11.2 nM | 257% |

More lines, now with the values ahead:

| Activity [1] | EC50 (Neuropeptide S receptor) | Emax [2] | Compound |
| --- | --- | --- | --- |
| 54% | – | – | H-SQRNGVGTGMKKTSFQRAKS-OH |
| 177% | – | – | CSCC[C@H](NC(=O)CNC(=O)[C@@H](NC(=O)CNC(=O)[C@@H](NC(=O)CNC(=O)[C@H](CC(N)=O)NC(=O)[C@H](CCCNC(=N)N)NC(=O)C[C@H](Cc1ccccc1)NC(=O)[C@@H](N)CO)C(C)C)[C@@H](C)O)C(=O)N[C@@H](CCCCN)C(=O)N[C@@H](CCCCN)C(=O)N[C@H](C(=O)N[C@@H](CO)C(=O)N[C@@H](Cc1ccccc1)C(=O)N[C@@H](CCC(N)=O)C(=O)N[C@@H](CCCNC(=N)N)C(=O)N[C@@H](C)C(=O)N[C@@H](CCCCN)C(=O)N[C@@H](CO)C(=O)O)[C@@H](C)O (H-S[β3hF]RNGVGTGMKKTSFQRAKS-OH) |
| 170% | – | – | H-SERNGVGTGMKKTSFQRAKS-OH |
| 39% | – | – | H-SDRNGVGTGMKKTSFQRAKS-OH |
| – | 3.63 nM | 290% | CSCC[C@H](NC(=O)CNC(=O)[C@@H](NC(=O)CNC(=O)[C@@H](NC(=O)CNC(=O)[C@H](CC(N)=O)NC(=O)[C@H](CCCNC(=N)N)NC(=O)[C@H](Cc1ccc([N+](=O)[O-])cc1)NC(=O)[C@@H](N)CO)C(C)C)[C@@H](C)O)C(=O)N[C@@H](CCCCN)C(=O)N[C@@H](CCCCN)C(=O)N[C@H](C(=O)N[C@@H](CO)C(=O)N[C@@H](Cc1ccccc1)C(=O)N[C@@H](CCC(N)=O)C(=O)N[C@@H](CCCNC(=N)N)C(=O)N[C@@H](C)C(=O)N[C@@H](CCCCN)C(=O)N[C@@H](CO)C(=O)O)[C@@H](C)O (H-S[Phe(4-NO2)]RNGVGTGMKKTSFQRAKS-OH) |
| – | 1.1 nM | 270% | H-SFRNGVGTGMKKTSFQRAKS-OH [NEUROPEPTIDE S] |
| – | 8.32 nM | 282% | H-SLRNGVGTGMKKTSFQRAKS-OH |
| – | 20 nM | 170% | CSCC[C@H](NC(=O)CNC(=O)[C@@H](NC(=O)CNC(=O)[C@@H](NC(=O)CNC(=O)[C@H](CC(N)=O)NC(=O)[C@H](CCCNC(=N)N)NC(=O)[C@H](Cc1ccc(-c2ccccc2)cc1)NC(=O)[C@@H](N)CO)C(C)C)[C@@H](C)O)C(=O)N[C@@H](CCCCN)C(=O)N[C@@H](CCCCN)C(=O)N[C@H](C(=O)N[C@@H](CO)C(=O)N[C@@H](Cc1ccccc1)C(=O)N[C@@H](CCC(N)=O)C(=O)N[C@@H](CCCNC(=N)N)C(=O)N[C@@H](C)C(=O)N[C@@H](CCCCN)C(=O)N[C@@H](CO)C(=O)O)[C@@H](C)O (H-S[Bip]RNGVGTGMKKTSFQRAKS-OH) |
| – | 0.708 nM | 298% | CSCC[C@H](NC(=O)CNC(=O)[C@@H](NC(=O)CNC(=O)[C@@H](NC(=O)CNC(=O)[C@H](CC(N)=O)NC(=O)[C@H](CCCNC(=N)N)NC(=O)[C@H](Cc1ccc(Cl)cc1)NC(=O)[C@@H](N)CO)C(C)C)[C@@H](C)O)C(=O)N[C@@H](CCCCN)C(=O)N[C@@H](CCCCN)C(=O)N[C@H](C(=O)N[C@@H](CO)C(=O)N[C@@H](Cc1ccccc1)C(=O)N[C@@H](CCC(N)=O)C(=O)N[C@@H](CCCNC(=N)N)C(=O)N[C@@H](C)C(=O)N[C@@H](CCCCN)C(=O)N[C@@H](CO)C(=O)O)[C@@H](C)O (H-S[Phe(4-Cl)]RNGVGTGMKKTSFQRAKS-OH) |
